From PubChem BioAssay
Most compounds without a hit are left out; they make up all but 3.8% or so of the library.
TMEM16A act: TMEM16A chloride channel activators or potentiators, primary screen, cell-based, HTS; 340,000 tested, 0.3% active; AID 623877, 2012; B-score at 10 µM; HEK293 TMEM16A/YFP-H148Q/I152L, iodide quench fluorescence; hits give low values; Anoctamin-1 (Mus musculus), Q8BHY3;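 active means fluorescence-ratio B-score plate-corrected deviation score at least 3 library SD below zero, with starting fluorescence score within 5 deviations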;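 further: channel opened by trigger with iodide after compound preincubation; score built on the fluorescence ratio of max minus min over baseline; more negative score means more quench and so TMEM16A activation or potentiation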
Target sequence (Q8BHY3 whole entry, looked up): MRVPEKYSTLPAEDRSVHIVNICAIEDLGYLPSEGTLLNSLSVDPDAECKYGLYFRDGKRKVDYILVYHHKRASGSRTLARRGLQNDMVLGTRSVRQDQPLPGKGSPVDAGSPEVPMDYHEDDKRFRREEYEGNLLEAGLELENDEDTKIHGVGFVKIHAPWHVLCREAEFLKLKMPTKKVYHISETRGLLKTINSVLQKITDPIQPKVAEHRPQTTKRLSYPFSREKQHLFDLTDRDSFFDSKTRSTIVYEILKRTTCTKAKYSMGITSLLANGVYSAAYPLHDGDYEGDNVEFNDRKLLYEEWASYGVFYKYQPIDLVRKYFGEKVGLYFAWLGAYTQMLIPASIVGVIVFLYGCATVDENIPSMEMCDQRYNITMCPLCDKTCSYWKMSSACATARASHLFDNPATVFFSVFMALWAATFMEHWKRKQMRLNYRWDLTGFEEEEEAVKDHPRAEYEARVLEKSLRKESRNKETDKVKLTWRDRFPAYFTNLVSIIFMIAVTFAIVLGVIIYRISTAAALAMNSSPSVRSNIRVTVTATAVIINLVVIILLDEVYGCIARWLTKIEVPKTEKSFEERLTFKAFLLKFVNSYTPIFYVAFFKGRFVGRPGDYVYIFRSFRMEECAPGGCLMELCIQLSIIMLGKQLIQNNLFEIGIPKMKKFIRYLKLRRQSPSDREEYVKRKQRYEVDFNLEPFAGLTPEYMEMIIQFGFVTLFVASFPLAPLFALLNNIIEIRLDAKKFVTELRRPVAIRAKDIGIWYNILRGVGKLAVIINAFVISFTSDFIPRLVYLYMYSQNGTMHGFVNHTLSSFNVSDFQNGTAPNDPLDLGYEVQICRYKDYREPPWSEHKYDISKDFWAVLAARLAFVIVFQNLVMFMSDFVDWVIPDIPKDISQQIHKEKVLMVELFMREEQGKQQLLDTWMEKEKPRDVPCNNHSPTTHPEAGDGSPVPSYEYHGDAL
ANO1 block: TMEM16A chloride channel inhibitors, primary screen, cell-based, HTS. 310,000 tested, 1.2% active. Anoctamin-1 (Mus musculus), Q8BHY3. normalized B-score (activity score, 25-100; higher = stronger inhibition) at 10 µM. HEK293 TMEM16A/YFP iodide influx fluorescence, ionomycin;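 active means ratio plate-corrected score three or more library SD toward inhibition, starting fluorescence score within five deviations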;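 further: score derived from kinetic fluorescence span divided by baseline fluorescence per well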
MC4R antag cAMP: MC4R antagonists of cAMP signaling, primary screen, cell-based, TR-FRET, antagonist arm of biased-ligand search; MC4R-expressing cells, MTII-stimulated cAMP, LANCE TR-FRET; inhibition, % at 6.5 µM; 360,000 tested, 0.48% active;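 active means inhibition above its plate's cutoff, the mean of tested wells on that plate plus 3 SD, cut at about 29% in these data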;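 further: 0% = Melanotan II alone and 100% = Melanotan II plus saturating MCL0020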
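Assay system: U2OS cells stably expressing human melanocortin 4 receptor (MC4R) / Dosing: 6.5 µM / Timing: compound 30 min, challenge 1 h, detection 1 h / Measured by: Eu-cAMP/anti-cAMP TR-FRET, emission 671 nm / Replicates: singlicate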
MC4R ag barr: MC4R agonists recruiting beta-arrestin, primary screen, cell-based, luminescence, agonist arm of biased-ligand search; 360,000 tested, 0.98% active; activation, % at 8.9 µM; U2OS MC4R beta-arrestin complementation; percent of melanotan II response, DMSO zero;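 active means activation above a per-plate cutoff, the mean activation of sample wells on that plate plus 3 SD, cut at about 8% in these data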
Beta cell apopt: inhibitors of cytokine-induced beta cell apoptosis, primary screen, luminescence. protection from apoptosis, % (no concentration beside the values). AID 435005, 2010. INS-1E cytokine-induced death, ATP luminescence, 48 h; percent of positive-control rescue, neutral wells zero. 300,000 tested, 0.8% active;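 active means Every replicate reaches about 75%, or at least half do and their mean reaches it too, limit read from the data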;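 further: 0% = cytokine-treated negative control wells and 100% = positive control rescue; higher means more ATP so stronger rescue from cytokine killing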
CSC inhib: cancer stem cell viability inhibitors, primary screen, luminescence; inhibition, % at 7.5 µM; cancer stem cell-like cells viability; AID 2717, 2010; 300,000 tested, 1.1% active; in the data active means inhibition above about 75%; tested in HMLE shEcad cells
Numbers without * were called inactive; i = inactive; x = no result given.

SMILES	TMEM16A act	ANO1 block	MC4R antag cAMP	MC4R ag barr	Beta cell apopt	CSC inhib
CC(=O)Oc1ccc(-c2csc(Nc3cccc(C)n3)n2)cc1	i	i	-4	4	x	79*
Cc1ccc2c(c1)c(/C=C/c1cc[n+](C)cc1)c(C)n2C	i	i	-31	1	90*	7
CCCCn1c(SCC(N)=O)nc2sc3c(c2c1=O)CCC3	i	i	0	-1	0	99*
CC[C@@H](C(=O)[C@@H](C)[C@@H](O)[C@H](C)CCc1ccc(C)c(O)c1C(=O)O)[C@H]1O[C@](CC)([C@H]2CC[C@](O)(CC)[C@H](C)O2)C[C@@H]1C	-5.5*	100*	6	89*	97*	117*
CC1(c2ccc(OC(F)F)cc2)NC(=O)N(CC(=O)Nc2cccnc2Cl)C1=O (stereo unspecified)	i	i	5	-2	0	-7
O=C(CCc1nc2sc3c(c2c(=O)[nH]1)CCCC3)Nc1cccc(Cl)c1	i	i	-1	8.3*	-20	x
CC(=O)Nc1ccc(C(=O)Nc2cccc(S(=O)(=O)N(C)c3ccccc3)c2)cc1	i	x	8	1	-2	x
CCOc1cccc2sc(=NC(=O)c3ccco3)n(CC(=O)OC)c12	i	i	-3	0	1	14
CNC(=O)C1C(=S)NC(N)=C(C#N)C1c1ccccc1 (stereo unspecified)	i	i	2	-1	15	112*
CC(C)n1ncc2c(C(=O)Nc3cccc(C#N)c3)cc(C3CC3)nc21	i	x	6	4	12	8
CCOc1ccc(-c2nnc(SCC(=O)Nc3ccc4c(c3)c3ccccc3n4CC)n2N)cc1	i	i	-6	30*	71	52
COc1ccc2c(c1)C(=O)[C@@H](O)[C@H](c1ccc(OC)c(Br)c1)O2	i	i	1	1	77*	-27
NC1=C(Br)C(=O)c2ccccc2C1=O	i	i	-28	-1	102*	59
CC(C)c1ccc(NC(=O)C2CC(=O)N(C3CCCC3)C2)cc1 (stereo unspecified)	i	i	26	3	-1	1
CC1CC(CCC(=O)NC(=S)Nc2ccc(S(N)(=O)=O)cc2)C(=O)O1 (stereo unspecified)	-4.7*	i	11	-2	-4	-8
COc1ccc(N(C(=O)Nc2ccc(Cl)cc2)C2=NCCC2)cc1	i	25*	18	0	-7	34
O/N=C/c1ccc2cccc(OCc3ccccc3)c2n1	i	i	2	1	-3	1
O=S(OCCN1CCCC1)C(c1ccccc1)c1ccccc1 (stereo unspecified)	i	x	2	-1	x	x
Cc1ccc(S(=O)(=O)N2CCC(=O)N(C(COCc3cccc(Cl)c3)Cc3ccccc3)CC2)cc1 (stereo unspecified)	-11*	i	18	2	1	15
COc1cccc(NC(=O)c2cc(-c3cccnc3)nc3c(Cl)cccc23)c1	i	i	5	12*	24	x
COc1cc(Cl)c(NC2=CC(=O)C(=O)c3ccccc32)c(OC)c1	i	x	-14	-2	105*	110*
N#Cc1ccc(-c2ccccc2)nc1SCC(=O)c1cccc(Cl)c1	i	i	-4	1	-7	-16
NS(=O)(=O)c1ccc(NC(=O)CN2CCCN(S(=O)(=O)c3ccc(F)cc3)CC2)cc1	-7.8*	i	9	1	4	0
COC(=O)[C@H](CC(C)C)N(Cc1ccccc1)S(=O)(=O)N(Cc1ccccc1)[C@@H](CC(C)C)C(=O)OC	i	x	11	-1	121*	13
COc1cc(/C=N/Nc2ccc(F)cc2F)cc(OC)c1O	i	i	3	1	-7	95*
SMILES	TMEM16A act	ANO1 block	MC4R antag cAMP	MC4R ag barr	Beta cell apopt	CSC inhib
Nc1c(C(=O)CSc2n[nH]c(-c3ccccc3)n2)c(=O)[nH]c(=O)n1C1CC1	i	x	-2	1	x	x
Cn1c(-c2ccccc2)c(C(=O)CCl)c2ccccc21	i	x	3	12*	x	x
COc1cccc(NC(=O)CN(C)C(=O)c2oc3c(ccc4ccccc43)c2C)c1	i	i	8	2	-2	-6
CCOc1ccccc1N1CCN(Cc2cccc(OC)c2O)CC1	i	i	5	-1	-3	0
CCNC(=S)N1N=C2c3ccccc3CCC2C1c1ccc(F)cc1 (stereo unspecified)	i	i	4	0	21	82*
Cc1ccc(/C=N/NC(=O)NC2CCCCC2)o1	i	i	1	-2	-5	-3
O=C(N/N=C/c1cc(Cl)ccc1O)C(=O)Nc1ccccc1OC(F)(F)C(F)F	i	i	8	0	89*	96*
c1ccc(-c2nc(N3CCCCCC3)c3ccccc3n2)nc1	i	i	-2	-2	123*	-4
Oc1c(Cl)cc(Cl)cc1C=Nc1cc(C(F)(F)F)ccc1N1CCc2ccccc2C1	i	i	29*	-1	27	47
O=C(O)CN1C(=O)/C(=C\c2cc(Br)ccc2OCc2ccc(F)cc2)SC1=S	i	i	11	4	-12	41
Cc1ccc(NS(=O)(=O)c2ccc(NC(=O)CSc3ccc(Cl)cc3)cc2)c(C)c1	i	25*	7	8	-5	13
C[C@H]1CN=C(N(C)C)N1CCC1CCCCC1	i	i	3	-2	-6	-4
O=C1C=C(Nc2ccc(F)cc2)c2ccccc2C1=O	i	x	-11	0	106*	112*
CON(C)S(=O)(=O)NC(=O)C1=C(N2CCCC2)COC1=O	i	x	2	-1	4	-13
CCn1c(CNC(=O)COc2ccc(C(C)C)cc2)nnc1SCC(=O)Nc1ccccc1C(C)C	i	25*	14	3	6	5
COc1ccc(S(=O)(=O)Nc2ccc(O)c3ccccc23)cc1	i	i	-6	0	124*	x
CCOc1cc2c(cc1O)C(=NOC)CC1C2CCC2(C)C(O)CCC12 (stereo unspecified)	-6.6*	x	-17	-1	x	x
CN1CCn2cnc(C(=O)Nc3ccc(CNC(=O)OC(C)(C)C)cc3)c2C1=O	x	x	-2	1	x	x
CC(C)C(=O)NC(=S)/C=C1/N(C)c2ccccc2C1(C)C	i	i	4	-3	109*	-2
CCOc1ccc(C(=O)NCC(=O)NCC(c2ccco2)N2CCCCC2)cc1 (stereo unspecified)	i	x	8	-2	-3	x
